# In the library only some 4.3% were active in any assay of this set; here they are far more common.
# UBC13 polyUb = UBC13 polyubiquitin chain formation inhibitors, primary screen, biochemical, TR-FRET, uHTS | 330,000 compounds, 0.47% hits | inhibition, % at 20 µM | Ubiquitin-conjugating enzyme E2 N (Homo sapiens), P61088; in the data active = inhibition above about 45%, passing the limit was not always enough
# Target sequence (P61088 whole entry, looked up): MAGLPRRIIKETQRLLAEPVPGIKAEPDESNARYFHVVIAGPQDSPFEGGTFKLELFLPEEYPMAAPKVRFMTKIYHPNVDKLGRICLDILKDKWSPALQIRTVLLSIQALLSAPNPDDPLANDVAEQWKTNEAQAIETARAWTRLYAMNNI
# ALR H2O2 inh = inhibitors of human ALR sulfhydryl oxidase, primary screen, biochemical, H2O2 detection, HRP-luminol luminescence, single point. purified ALR, DTT oxidation. FAD-linked sulfhydryl oxidase ALR (Homo sapiens), P55789. 290,000 compounds, 3.8% hits. inhibition, % (test concentration not listed);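 active = mean replicate inhibition above about 79%, with every replicate also reaching it, limit read from the data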
# RBBP9 inhibitor = human RBBP9 inhibitors, primary screen, biochemical, fluorescence polarization, FP-Rh probe, HTS | Serine hydrolase RBBP9 (Homo sapiens), O75884 | recombinant RBBP9 | inhibition, % at 7.94 µM | 220,000 compounds, 0.2% hits | AID 1515, 2009;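 active = inhibition above the campaign mean of all tested compounds plus 3 SD, cut at about 14% in these data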;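 note: plate controls were DMSO wells with RBBP9 for no effect and wells lacking RBBP9 protein for full effect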
# Target sequence (O75884 whole entry, looked up): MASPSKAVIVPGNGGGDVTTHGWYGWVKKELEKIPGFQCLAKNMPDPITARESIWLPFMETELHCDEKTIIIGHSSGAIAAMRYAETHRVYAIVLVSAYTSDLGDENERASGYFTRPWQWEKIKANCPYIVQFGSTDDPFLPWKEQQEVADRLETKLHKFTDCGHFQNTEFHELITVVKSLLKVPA
#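 system = RBBP9 protein | input = RBBP9 at 2.5 µM in dispensed solution, before mixing | measured by = fluorescence polarization (mP), excitation 525 nm, emission 598 nm | incubation = enzyme-compound preincubation 30 min, then probe labeling 45 min, 25 °C | buffer or medium = Tris-NaCl-Pluronic buffer, pH 8.0 | compound = single dose 7.94 µM | also added = FP-Rh probe, 375 nM dispensing solution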
# PREPL inh = PREPL enzyme inhibitors, primary screen, biochemical, fluorescence polarization. AID 2751, 2010. inhibition, % at 5.96 µM. 320,000 compounds, 0.68% hits. recombinant PREPL, fluorescence polarization activity-based probe; in the data active = inhibition above about 43%;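 note: 0% = enzyme with DMSO and 100% = wells lacking enzyme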
# Rin1-Abl PPI inh = inhibitors of Rin1-Abl protein binding, primary screen, biochemical, TR-FRET | 360,000 compounds, 0.4% hits | AID 588664, 2011 | inhibition, % at 7.35 µM | Tyrosine-protein kinase ABL1 (Homo sapiens) + Ras and Rab interactor 1 (Homo sapiens), …; in the data active = inhibition above about 5%, passing the limit was not always enough
# SUMO HTRF inh = inhibitors of in vitro SUMOylation cascade, primary screen, biochemical, HTRF, uHTS | HTRF SUMOylation assay, SAE1/SAE2 + UBC9 | AID 2006, 2009 | SUMO-conjugating enzyme UBC9 (Homo sapiens), P63279 | 290,000 compounds, 0.36% hits | inhibition, % at 35 µM; in the data active = inhibition above about 50%, passing the limit was not always enough
# Target sequence (P63279 whole entry, looked up): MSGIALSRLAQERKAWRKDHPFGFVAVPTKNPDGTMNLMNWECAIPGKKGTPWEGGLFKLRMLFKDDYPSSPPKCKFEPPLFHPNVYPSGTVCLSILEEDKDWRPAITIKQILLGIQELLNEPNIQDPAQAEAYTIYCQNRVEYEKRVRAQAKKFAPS
# * marks the source's active call; other numbers are inactive results; ? = inconclusive; nt = no result given.
SMILES,UBC13 polyUb,ALR H2O2 inh,RBBP9 inhibitor,PREPL inh,Rin1-Abl PPI inh,SUMO HTRF inh
CC1CCCCN1CCCNC(=O)CCCN1C(=O)c2cccnc2Sc2ccccc21 (centres undefined),0,-10,nt,-1,1,20
Cc1ccc(NC(=O)CS(=O)CC(=O)Nc2ccccc2-c2ccc(C)o2)cc1 (centres undefined),-20,99*,nt,11,-2,23
COc1ccccc1OCc1nnc(SCC(=O)Nc2ccc(N3CCOCC3)cc2)n1C,-12,44,nt,0,2,-5
O=C(N/N=C/c1coc2ccc(Cl)cc2c1=O)c1ccc(O)cc1,13,98*,nt,nt,1,6
Cc1ccc(N=C(NO)c2nonc2N)cc1,-2,92*,-9,14,-1,18
CCCOc1ccc(C(=O)Nc2ccc(S(=O)(=O)Nc3cc(C)nc(C)n3)cc2)cc1,0,96*,-10,-8,-1,24
Cc1ccc(CSc2ncnc3onc(C)c23)cc1,11,-3,-10,1,-1,2
O=C(Nc1ccc(CN2CCOCC2)cc1)c1ccc(Cl)cc1,3,-2,nt,4,1,1
Cc1ccc(NC(=O)c2cccc(Oc3ccc([N+](=O)[O-])cc3)c2)c(C(=O)O)c1,-3,97*,nt,1,-1,22
Cc1ccc(N(Cc2ccccc2)C(=O)CSC(C)C(=O)Nc2cc(C)on2)cc1 (centres undefined),nt,nt,nt,nt,-5,nt
CC(=O)Oc1ccc2c(C)cc(=O)oc2c1,11,22,-6,-8,-3,28
O=C(c1ccc(S(=O)(=O)N2CCCCC2)cc1)N1CCN=C1SCc1cccnc1,4,nt,-10,-5,0,-2
Cc1ccc(S(=O)(=O)CCC(=O)N(CCCN2CCOCC2)c2nc3ccccc3s2)cc1,5,98*,nt,-52,-1,nt
Cc1ccc(C)c(C(=O)COC(=O)CN2C(=O)C3C4CCC(C4)C3C2=O)c1 (centres undefined),3,-2,nt,2,-1,-2
Nc1nc2cc(Cl)c(Br)cc2o1,nt,nt,nt,nt,4,nt
COc1cc(/C=N/NC(=O)CC(=O)NC2CCCCC2)ccc1O,-4,99*,nt,1,3,-6
Cc1cc(NC(=O)CN2CCN(c3ccc(O)cc3)CC2)no1,-3,99*,4,10,0,-28
CCCCCCNC(=O)O[C@H]1Cn2c(=O)ccc(=O)n2[C@@H]2CN(S(=O)(=O)c3ccc(C)cc3)C[C@]12O,nt,nt,nt,nt,-3,nt
COc1cc(OC)cc(-c2cn[nH]c2N)c1,1,99*,-4,5,0,12
COc1ccc(C2NC(=O)C(C#N)=C(S)N2c2ccccc2)cc1OC (centres undefined),-10,94*,-15,17,0,9
COC(=O)c1cc(CNC(=O)c2ccccc2OCc2c(C)noc2C)ccc1OC,-6,-10,nt,6,0,-2
CC(=O)NC(CC(=O)NNC(=O)c1cccs1)c1ccccc1 (centres undefined),-8,-1,nt,3,5,nt
O=C(COc1ccc(Cl)cc1Cl)NC(=S)N1CCCc2ccccc21,1,98*,-5,25,0,4
Cc1ccc(S(=O)(=O)NCCNC(=O)c2ccc(C)nc2)cc1,3,0,nt,1,3,12
COC(=O)c1ccc(NC(=O)CSC2=Nc3ccccc3C3CC=NN23)cc1 (centres undefined),19,97*,10,-14,8,3
SMILES,UBC13 polyUb,ALR H2O2 inh,RBBP9 inhibitor,PREPL inh,Rin1-Abl PPI inh,SUMO HTRF inh
COCC(=O)Nc1cc(Cl)ccc1C,4,-4,-10,6,-2,6
O=C(CCNc1ccccc1)c1cccc([N+](=O)[O-])c1,17,98*,-3,21,3,16
O=C(CCN1CCOCC1)c1ccc(Br)cc1,10,98*,-7,0,0,13
Nc1ccc(N2CCN(CCCCN3C(=O)C4CCCN4C3=O)CC2)cc1 (centres undefined),1,99*,5,23,-12,87
CCN(CC(=O)Nc1cc(S(=O)(=O)N2CCOCC2)ccc1C)Cc1ccccc1,-1,0,nt,-2,3,nt
CN(C)c1nc(Oc2ccc(/C=N/O)cc2)nc(N(C)C)n1,1,99*,-5,-12,0,-3
COc1ccc(CC(=O)Nc2nc(OCCN3CCCC3=O)cnc2-c2cccc(C(F)(F)F)c2)cc1,nt,nt,nt,nt,2,nt
COc1cc2c(cc1NC(=O)CSc1cccc[n+]1[O-])oc1ccccc12,0,96*,-4,1,1,10
Cc1ccc2nc3c(c(Nc4ccc(O)cc4)c2c1)CCC3,12,?,nt,29,-5,1
CCOc1cc(/C=N/n2cnnc2)ccc1OCC(=O)Nc1ccccc1OC,22,-15,-9,-11,3,-21
O=C(NCc1ccccc1)C1CCCN(c2ncnc3c2nc2n3CCCCC2)C1 (centres undefined),5,2,nt,9,3,-12
COc1cc2c3nnc(-c4ccccc4)c-3cn(Cc3ccc(F)cc3)c2cc1OC,20,nt,2,-11,-7,10
CC1CC(CC(=O)NNc2nc(-c3ccccc3)cs2)C(=O)O1 (centres undefined),1,nt,-7,12,-5,-14
C[C@H](O)CNC(=O)c1[nH]cnc1C(=O)Nc1ccc(CNC(=O)OC(C)(C)C)cc1,nt,nt,nt,nt,-1,nt
Cc1ccc(C(=O)N2CCN(S(=O)(=O)c3cc(Br)ccc3Br)CC2)o1,2,-5,nt,-21,1,-4
CCN(CC(=O)Nc1c(F)cccc1F)C(=O)c1cccc(S(=O)(=O)N2CCCc3ccccc32)c1,nt,nt,nt,nt,2,nt
CCCOc1ccc(-c2cnc(N)s2)cc1,6,98*,-4,4,-4,-15
CCOC(=O)CCCNC(=O)CSc1nc2ccc(OCC)cc2[nH]1,-2,-23,1,5,3,-14
CN(CCOc1ccccc1)C(=O)C1CCC(=O)N(CCCN2CCCC2=O)C1 (centres undefined),-4,-6,nt,6,3,-10
O=c1oc2ccccc2cc1NCc1ccccc1O,18,96*,-3,-5,-6,-4
Nc1ccc(-c2cnc3ccccc3n2)cc1,-2,-7,nt,7,-5,nt
CCOC(=O)c1sc(=S)n(CC)c1NC(=O)CC,-1,6,-8,5,2,4

# Screening results: PubChem, several laboratories
